Data on ten molecules can be found in PMC12376068 (Protein Science : A Publication of the Protein Society, 2025).

The target in one data set is hPD-L1 (Homo sapiens, UniProt Q9NZQ7). Briefly: Biolayer interferometry. In kind it is binding. Summed up:
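Extracellular-domain hPD-L1 was expressed in HEK293F cells, Ni-NTA purified and BirA-biotinylated. At 1 μg mL−1 it was loaded onto streptavidin biosensors to 1.4 nm, with PD-L1-free sensors as reference. Association ran 180 s and dissociation 900 s in assay buffer. Sensorgrams were normalized to no-peptide and globally fit to a 1:1 Langmuir model. Duplicates; means and fitting errors reported.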

The target of data set [1] is mouse PD-L1 (mPD-L1) on CHO cells (Mus musculus, UniProt Q9EP73). Briefly: Flow cytometry binding to CHO cells expressing mouse PD-L1. Type of data set: cell-based. As to conditions: highest concentration tested, 1200 nM (Figure S15E). For orientation: In flow cytometry, cells or beads pass a laser one at a time.
Chain of mouse PD-L1 (mPD-L1) on CHO cells (Q9EP73 19-290): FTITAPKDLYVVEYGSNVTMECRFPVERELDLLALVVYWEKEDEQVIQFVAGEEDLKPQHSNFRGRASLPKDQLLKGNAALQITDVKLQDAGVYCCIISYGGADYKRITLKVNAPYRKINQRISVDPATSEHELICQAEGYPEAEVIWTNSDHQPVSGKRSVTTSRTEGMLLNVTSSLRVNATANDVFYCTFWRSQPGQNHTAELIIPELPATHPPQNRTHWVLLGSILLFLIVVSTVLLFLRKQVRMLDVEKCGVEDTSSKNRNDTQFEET
Data set [2] has as its target T1, human PD-L2 (hPD-L2) on CHO cells (Homo sapiens, UniProt Q9BQ51).
T1 sequence (Q9BQ51 20-273): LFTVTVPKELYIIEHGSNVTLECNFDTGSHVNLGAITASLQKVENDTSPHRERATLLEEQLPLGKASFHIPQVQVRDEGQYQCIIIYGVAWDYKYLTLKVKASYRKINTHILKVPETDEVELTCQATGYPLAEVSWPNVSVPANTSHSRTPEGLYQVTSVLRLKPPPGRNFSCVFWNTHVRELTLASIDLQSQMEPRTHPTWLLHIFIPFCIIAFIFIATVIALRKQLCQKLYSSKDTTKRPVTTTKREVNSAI
Briefly: Flow cytometry binding to CHO cells expressing human PD-L2. Type of data set: cell-based. Particulars: highest concentration tested, 1200 nM (Figure S15E). Summed up:
(§1)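 CHO cells stably transfected with hPD-L2, or MDA-MB-468 cells, were grown in DMEM with 10% heat-inactivated FBS. They were lifted with trypsin-EDTA and resuspended in serum-free medium at 200,000 cells per well. Cells were incubated 1 h at 4°C in the dark with a dilution series of fluorescein-conjugated test peptide in cold 1:1 PBS:SF medium. After three cold-PBS washes, live single-cell fluorescence was read by flow cytometry (488 nm excitation).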

Data set [3] is described as follows: Peptide solubility and aggregation. In kind it is physicochemical. As to conditions: all conditions tested for CD spectroscopy. An outline of the steps: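 Lyophilized peptide was reconstituted in phosphate buffer (15 mM pH 6.5 or 50 mM pH 4.5) containing 10–20% MeOH or TFE. Samples were vortexed and sonicated 5 min. Concentration was set by absorbance at 280 nm, using 5500 M−1 cm−1 per Trp and 1490 M−1 cm−1 per Tyr. Absorbance had to stay constant over 20 min to exclude aggregation.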

Data set [4] deals with hPD-L1 on the surface of CHO cells (Homo sapiens, UniProt Q9NZQ7). Briefly: Flow cytometry binding to CHO hPD-L1 cells. In kind it is cell-based. As to conditions: flow cytometry (Figure S15D).
Chain of hPD-L1 on the surface of CHO cells (Q9NZQ7 19-290): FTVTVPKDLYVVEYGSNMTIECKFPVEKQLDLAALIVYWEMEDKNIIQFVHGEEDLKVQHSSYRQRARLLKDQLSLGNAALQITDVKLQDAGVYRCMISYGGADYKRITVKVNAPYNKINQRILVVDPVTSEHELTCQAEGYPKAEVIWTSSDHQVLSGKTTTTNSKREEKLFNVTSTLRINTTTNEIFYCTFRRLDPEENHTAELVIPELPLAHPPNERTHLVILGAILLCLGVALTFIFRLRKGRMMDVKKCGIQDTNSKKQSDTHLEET
Data set [5] in a line: Far-UV CD thermal denaturation. In kind it is physicochemical. As to conditions: pH 6.5, 0-90°C. Summed up: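 Peptide was prepared in PB/MeOH 80:20 (15 mM PB pH 6.5 or 50 mM pH 4.5) at 17–70 μM, set by UV absorbance, in a 0.1 cm quartz cuvette. Far-UV spectra were taken at 190–270 nm, averaged over eight scans, with solvent blank subtracted. The ramp ran 0–90°C at 45°C per hour under nitrogen. Melts used molar ellipticity at 220 or 222 nm; first-derivative maxima gave transitions.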

The conditions of data set [6]: cited from earlier work.
Another data set has as its target PD-1/hPD-L1 interaction (Homo sapiens, UniProt Q9NZQ7). Kind of data set: PD-L1 T-cell reactivation assay. As to conditions: 5 μM peptide, 6 h at 37 °C, Bio-Glo luminescence, RLU relative to vehicle. Type of data set: cell-based.
Another data set concerns MDA-MB-468 cells. Kind of data set: Flow cytometry binding to hPD-L1-negative MDA-MB-468 cells. In kind it is cell-based, human. As to conditions: SPAM2-fluorescein dilution series. Summed up: as §1
Data set [7] concerns the target human PD‐L1 stably expressed on CHO cells (human, UniProt Q9NZQ7 19-290). Briefly: flow cytometry on cells.

Bridge positions count the residues as written; N and C are the ends. Square brackets hold non-standard residues; d marks the D form. Ends that are not written are not given here. I, II: the chains in the order shown. propargylglycine(fluorescein) = propargylglycine labeled with fluorescein azide by click chemistry; PEG10 = NCCOCCOCCOCCOCCOCCOCCOCCOCCOCCOCCC(=O)O

Chain of hPD-L1 (Q9NZQ7 19-238 limits assumed): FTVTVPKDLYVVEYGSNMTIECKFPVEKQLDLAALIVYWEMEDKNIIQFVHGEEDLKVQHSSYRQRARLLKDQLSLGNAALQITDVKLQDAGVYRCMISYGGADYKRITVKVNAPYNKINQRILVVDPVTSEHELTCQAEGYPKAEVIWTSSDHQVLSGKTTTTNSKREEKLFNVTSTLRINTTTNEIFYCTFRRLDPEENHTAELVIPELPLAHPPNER
Chain of human PD‐L1 stably expressed on CHO cells (Q9NZQ7 19-290): as the sequence (Q9NZQ7 19-290) above
Chain of PD-1/hPD-L1 interaction (Q9NZQ7 19-290): as above

A word on the koff: it is a measure of how fast the partners let go of each other. Lower therefore signals slow dissociation. One may read the kon as a measure of how fast the partners come together. For the molecule “I: MYSSTDHILNKFLILHYALNPT[PEG10]K-NH2 / II: MYSSTDHILNKFLILHYALNPT[PEG10] (amide I:24-II:C) [SPAM4]”, on hPD-L1, the koff was 0.000219 ± 4e-06 s⁻¹ and the kon came out at 2.23e+06 ± 110000 M⁻¹ s⁻¹. The “binding to CHO-mPD-L1 cells” value in [1] is recorded as “no binding”. In addition, in [2], the “binding to CHO-hPD-L2 cells” value is recorded as “no binding”. Further, the “solubility” value in [3] is given as “low solubility”.
With “MALPIFSNTYLSHTDLKNYHILGSSSSGS [SPAM3 scrambled]”, the “binding of sequence-scrambled peptides to CHO-hPD-L1 cells” value in data set [4] is recorded as “no significant binding”.
One may read the Kd as the constant that tells how readily two partners part at equilibrium. A low value points to higher affinity. On hPD-L1, MPIFLDHILNKFWILHYA-NH2 [SPAM] had a koff of 0.049 ± 0.0009 s⁻¹ and a kon of 1.41e+06 ± 30000 M⁻¹ s⁻¹. The molecule also showed a Kd at hPD-L1 (K D by BLI, BLI, mean of duplicate) of 38 ± 1 nM. In data set [5], the “temperature above which irreversible aggregation occurs in thermal denaturation” value is “above 50 °C”. The “serum stability (ex vivo)” value in data set [6] (ref Kamalinia et al., 2020) is recorded as “acceptable serum stability”.
Turning to “MSLANYNWSHPSRKDNIHWSLFGSSSSGS [SPAM2 scrambled]”, in [4], the “binding of sequence-scrambled peptides to CHO-hPD-L1 cells” value is on record as “no significant binding”.
With MWSRSDHNLNKFWILHYSANPS-NH2 [SPAM2], at hPD-L1, the koff was determined as 0.00264 ± 2e-05 s⁻¹ and the kon was found to be 8.78e+06 ± 210000 M⁻¹ s⁻¹. For the same molecule, at PD-1/hPD-L1 interaction, the “signal restored in T-cell reactivation assay” value is reported as “more than 50%”.
Take MYSSTDHILNKFLILHYALNPT-NH2 [SPAM3]: at hPD-L1, the koff was found to be 0.00146 ± 1e-05 s⁻¹ and the kon stood at 5.78e+06 ± 80000 M⁻¹ s⁻¹.
“SGQYASYHCWCWRDPGRSGGSK [TPP-1, reference compound]”: the “serum stability” value in data set [6] (ref Hu et al., 2019) was “poor serum stability”.
For “SPAM2‐fluorescein: SPAM2 with C-terminal propargylglycine labeled with fluorescein azide by click chemistry (MWSRSDHNLNKFWILHYSANPS-{propargylglycine(fluorescein)}; also: fluorescein azide attached by click chemistry)”, the “labeling of hPD-L1-negative cells” value in the data set with MDA-MB-468 cells was “no concentration‐dependent labeling”.
The molecule MWSRSDHNLNKFWILHYSANPS (also: fluorescein (position not given here)) [SPAM2‐fluorescein] had a Kd in data set [7] of 15.3 nM.
MYSSTDHILNKFLILHYALNPT (also: fluorescein (position not given here)) [fluorescein‐labeled SPAM3] yielded a Kd in [7] of 5.15 nM.
